# Sampled rows, rich in hits. Any-hit rate of the full collection: about 1%.
# zVAD death inh = inhibitors of zVAD-triggered necroptosis, primary screen, L929 cells. L929 zVAD necroptosis rescue, ATP luminescence, 24 h; with zVAD 60 µM. viability rescue, % at 10 µM. hit rate 0.38% among 220,000. AID 1377, 2008;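 active means activation, scaled between plate controls, above about 75%, limit read from the data; inactive means activation under that limit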;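 further: 0% = zVAD with DMSO and 100% = DMSO alone without zVAD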
# PERK inhibitor = block of dimerizer-induced PERK translation repression, primary screen, PERK inhibitor project, CHO PERK-DD cells, SEAP luminescence, HTS; CHO PERK-DD fusion, SEAP luminescence translation reporter; Eukaryotic translation initiation factor 2-alpha kinase 3 (Homo sapiens), Q9NZJ5; inhibition, % at 5.6 µM; hit rate 0.17% among 220,000; AID 1416, 2008;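 active means inhibition above the mean inhibition of all tested compounds plus 3 SD, set separately per screening campaign, cut at about 2.9% in these data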;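 further: PERK kinase domain activated by AP20187 dimerizer at 100 nM; 0% = DMSO with dimerizer and 100% = rapamycin at 8.4 µM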
# Rad51 HR inh = human RAD51 strand exchange inhibitors, primary screen, biochemical, fluorescence; DNA repair protein RAD51 homolog 1 (Homo sapiens), Q06609; hRad51 DNA strand exchange, fluorescence dequenching; inhibition, % at 10 µM; hit rate 0.085% among 200,000;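 active means inhibition above 40% at the single screening dose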;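 further: 0% = DMSO control wells and 100% = blanks with heterologous ssDNA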
#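 Assay system: Human Rad51 nucleoprotein filaments preassembled on unlabelled ssDNA | Reagent: Donor/quencher-labelled 47-bp dsDNA substrate | Doses: One concentration, 10 µM final | Times: 37 °C 15-min filament assembly, 30-min compound preincubation, 15-min exchange | Technique: Fluorescein emission 520 nm, excitation 485 nm | Benchmarks: Plate control and blank wells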
# Efa HMGR inh = inhibitors of E. faecalis class II HMGR, primary screen, biochemical, Enterococcus faecalis | HMG-CoA reductase (Enterococcus faecalis, mvaE) | purified E. faecalis HMGR, NADPH absorbance 340 nm kinetic | inhibition, % at 10 µM | hit rate 0.41% among 190,000;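 active means inhibition above a set limit, the median over all tested compounds plus 3 SD, cut at about 9.5% in these data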;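 further: enzyme runs in reverse so mevalonate oxidation gives rising NADPH absorbance; 0% = complete reaction with DMSO and 100% = background rate lacking mevalonate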
# TNF necrop inh = inhibitors of TNF-alpha triggered necroptosis, primary screen, cell-based, Jurkat FADD-/-, single concentration | Jurkat FADD-/- TNF necroptosis rescue, ATP luminescence, 24 h; 0 = TNF only, 100 = no-TNF cells | hit rate 0.068% among 220,000 | AID 463075, 2010 | activation (protection from cell death), % at 10 µM;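 active means activation, meaning protection from cell death, of at least 50% relative to plate controls; inactive means activation below 50%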;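 further: necroptosis triggered by 40 ng/mL TNF-alpha added together with compound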
# Numbers without * were called inactive; . = not tested or not shown.
SMILES,zVAD death inh,PERK inhibitor,Rad51 HR inh,Efa HMGR inh,TNF necrop inh
COc1ccc(NC(C)c2ccccc2)cc1 (centres undefined),38.8,1.0,5.3,-6.6,51.5*
Cc1cc(C(=O)O)ccc1-n1c(C)ccc1C,-0.3,3.3*,.,-4.6,-2.0
FC(F)(F)c1cccc(Oc2ccc3c(C(F)(F)F)cc(C(F)(F)F)nc3n2)c1,-0.1,3.7*,2.0,-4.2,-1.9
Cc1ccc(C(=O)Nc2cccc(C(F)(F)F)c2)cc1NC(=O)c1cnnc2ccccc12,72.2,.,5.7,.,1.5
O=C(Cn1cc(C(=O)C(F)(F)F)c2ccccc21)N1CCOCC1,-0.1,0.7,-5.8,13.8*,0.7
CC(Sc1cccc[n+]1[O-])C(=O)Nc1cccc([N+](=O)[O-])c1 (centres undefined),1.4,0.1,0.4,-3.0,1.0
Cc1ccc(NC(=O)C(=S)NCc2ccco2)cc1,-0.1,0.0,9.7,-0.1,-1.1
CCOc1ccc(CNC(=O)CCS(=O)(=O)Cc2cccc(Cl)c2)cc1OC,2.2,1.0,40.8*,0.5,0.4
O=C(Nc1ccc(N2CCOCC2)cc1)C1CC(=O)N(c2ccc(F)cc2)C1 (centres undefined),6.4,0.4,8.0,-4.6,-0.4
O=C(O)Cn1cnc2scc(-c3cccs3)c2c1=O,0.3,1.0,.,.,-4.2
Cc1cc(N)ccc1-n1c(C)ccc1C,0.8,0.2,0.0,-5.4,1.1
COc1ccc(CCNC2=CC(=O)N(c3ccc(F)cc3)C2=O)cc1,3.1,0.5,-0.6,14.4*,1.5
Cc1cc(C)cc(NC(=O)C(=S)NCc2ccccc2)c1,0.3,2.9*,.,-0.7,3.8
Cc1cccc(NC(=O)Nc2cccc(C)n2)n1,2.3,-1.1,-0.2,2.2,-0.8
O=c1cc(-c2ccccc2)oc2ccc(O)cc12,73.0,0.8,3.7,.,-2.7
COc1cccc(-n2c([S-])c(C(=O)Nc3ccc(S(=O)(=O)N4CCOCC4)cc3)[n+]3cc(C(N)=O)ccc23)c1,0.5,0.3,.,.,-5.7
COc1cc(/C=N/NC(=O)c2cc(-c3ccccc3)sc2N)cc(OC)c1OC,41.5,-2.4,10.1,.,-10.0
Cc1cccc(OC2CCN(Cc3nc(CC4CC4)no3)CC2)c1,-0.1,3.0*,.,-6.7,1.1
CCOC(=O)c1nc(NCCc2ccccc2)sc1C,47.4,0.3,-6.1,10.8*,5.4
Cc1ccc(CN(C)CC(=O)Nc2ccc3c(c2)CCC3)cc1,0.0,-0.1,13.1,13.8*,0.9
Cc1nn(CC(=O)c2ccccc2)c(=O)c2nn(-c3ccccc3F)c(C)c12,0.6,-0.8,14.3,-2.5,-1.0
COC(=O)c1sc(NC(=O)c2ccco2)nc1C,2.7,1.3,-0.7,-1.1,-5.4
C/C(=N\NC(=O)c1ccc([N+](=O)[O-])cc1)c1c(O)cc(C)oc1=O,5.3,-0.1,27.5,-2.9,0.2
CCOc1ccccc1NC(=O)Nc1ccc(Br)cn1,4.3,0.0,.,-3.3,-0.9
Cc1cccc(OCC(=O)NNC(=O)CSc2ncc(C#N)c(N)n2)c1,0.2,0.7,-8.0,4.8,-1.2
SMILES,zVAD death inh,PERK inhibitor,Rad51 HR inh,Efa HMGR inh,TNF necrop inh
Cc1ccc(N2CCN(C(=O)c3cc(C(=O)c4ccccc4C)c[nH]3)CC2)c(C)c1,4.9,0.1,43.2*,7.8,-2.7
Cc1ccc(CCNC(=O)CN(C)S(=O)(=O)c2ccc3c(c2)n(C)c(=O)c(=O)n3C)cc1,-0.6,0.9,12.7,.,-1.2
COc1ccccc1NC(=S)N1CCCc2ccccc21,1.4,0.4,-0.3,16.1*,1.0
CC(=O)Nc1ccc(NC(=O)[C@@H]2CCCN2S(=O)(=O)c2ccc3c(c2)OCCO3)cc1,-0.8,0.0,-5.6,-2.0,-1.2
Oc1c(C=Nc2ccccc2Cl)[nH]c2ccccc12,0.5,-0.7,.,.,-3.7
CCC(Sc1ccccn1)C(=O)Nc1cccc([N+](=O)[O-])c1 (centres undefined),0.5,-0.5,.,13.7*,1.7

# Screening results: PubChem BioAssay, several laboratories
